Experimental data gathered from unrelated publications.
Each line is one published result; the experiments were not run side by side.
Cell line: MDA-MB-231
Read-out: cell growth or viability

C[C@@H]1CC[C@@H]([C@](C)(O)CNCc2cccc(F)c2)[C@H](OCc2ccccc2)C1
inhibition (MTT; 30 µM, 72 h): 96.1%

CC(=NNC(=O)COc1ccc2c(C)c(Cc3ccccc3)c(=O)oc2c1C)c1ccc(Br)cc1
viability (MTT; 1000 µg/mL): 15.1%

C=CC(=O)c1cccnc1Nc1cccc(C(F)(F)F)c1
GI50 (SRB; 48 h): 14600 nM

COc1ccc(CNC[C@@](C)(O)[C@@H]2CC[C@@H](C)C[C@H]2OCc2ccccc2)cc1
inhibition (MTT; 10 µM, 72 h): 45.7%

Cc1c(Cc2ccccc2)c(=O)oc2c(C)c(OCC(=O)NN=Cc3ccc(Cl)cc3)ccc12
viability (MTT; 62.5 µg/mL): 47.1%

C=CC(=O)NC1CCN(c2ncc3ncnc(Nc4ccc(Oc5ccc6c(c5)ncn6C)c(C)c4)c3n2)CC1
EC50: 328 nM

CCc1c(C)c2ccc(OCC(=O)NN=Cc3ccc([N+](=O)[O-])cc3)cc2oc1=O
viability (MTT; 250 µg/mL): 17.3%

O=C(/C=C/c1ccc(F)cc1)Nc1cc(-c2ccnc(N3CCC(O)CC3)c2)ccn1
inhibition (MTT; 5 µM): 63%

C[C@@H]1CC[C@@H]([C@](O)(CNCc2cccc3ccccc23)COCc2ccccc2)[C@H](OCc2ccccc2)C1
inhibition (MTT; 30 µM, 72 h): 98%

CCc1c(C)c2ccc(OCc3nnc(S)n3N)c(C)c2oc1=O
viability (MTT; 62.5 µg/mL): 69.4%

Cc1cccc(/C=C/C(=O)Nc2cccc(-c3ccnc(N4CCC(O)CC4)c3)c2)c1
inhibition (MTT; 5 µM): 63.5%

CCc1c(C)c2ccc(OCC=Cc3ccccc3)c(C)c2oc1=O
viability (MTT; 500 µg/mL): 13%

COc1ccc(CNC[C@](O)(COCc2ccc(OC)cc2)[C@@H]2CC[C@@H](C)C[C@H]2OCc2ccc(OC)cc2)cc1
inhibition (MTT; 10 µM, 72 h): 96.8%

Cc1cccc(/C=C/C(=O)Nc2cc(-c3ccnc(N4CCC(O)CC4)c3)ccn2)c1
inhibition (MTT; 5 µM): 75.6%

C=C(COCc1ccccc1)[C@@H]1CC[C@@H](C)C[C@H]1OCc1ccccc1
inhibition (MTT; 30 µM, 72 h): 28.1%

Cc1cccc(/C=C/C(=O)Nc2cc(-c3ccnc(N4CCOCC4)c3)ccn2)c1
inhibition (MTT; 5 µM): 79.3%

O=C(NO)c1ccc(CNc2ccc(NC3=C(Cl)C(=O)c4cccnc4C3=O)cc2)cc1-c1ccccc1
IC50 (MTT; 48 h): 2500 nM

CCNCCCn1c2c(c3cc(OC)c(OC)cc3c1=O)C(=O)c1cc3c(nc1-2)OCO3
IC50 (MTS; 72 h): 476 nM

C[C@@H]1CC[C@@H]([C@](C)(O)Cn2cnc3ccccc32)[C@H](OCc2ccccc2)C1
inhibition (MTT; 30 µM, 72 h): 83.2%

C=CCOc1ccc2c(C)c(CC)c(=O)oc2c1C
viability (MTT; 31.25 µg/mL): 99.7%
